This is an account of results in ChEMBL document CHEMBL1275313, “Synthesis and biological evaluation of novel 10-benzyl-substituted 4,5-dichloro-10H-anthracen-9-ones as inhibitors of keratinocyte hyperproliferation” (Eur J Med Chem, 2010).

Usually EC50 stands for the concentration giving half of the maximal effect. For orientation: IC50 means the concentration at which inhibition is half-maximal.

In data set [1] the test system is Radical scavenging activity. Nature of the data set: Antioxidant activity assessed as DPPH free radical scavenging activity by spectrophotometry. Format: functional. The procedure, abridged:
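DPPH radical decrease read spectrophotometrically as absorbance at 520 nm. Percent interaction = (1 − test absorbance/control absorbance) × 100, with test means from N = 3 and control means from N = 8. EC50 is the concentration giving a 50% drop in DPPH absorbance, obtained by nonlinear regression. NDGA and α-tocopherol served as positive controls.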
(In general: The DPPH test is a chemical assay of radical scavenging.)

The subject of data set [2] is HaCaT. The experiment in a line: Cytotoxicity against human HaCaT cells assessed as LDH release at 2 uM after 4 hrs. Format: cell-based. The procedure, abridged:
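HaCaT cells were exposed to test compound for 4 h at 37 °C. Extracellular LDH activity was measured by the UV method with pyruvate and NADH and expressed in mU/mL. The vehicle control was 0.2% DMSO in culture medium, and Brij 35 with ultrasound was the positive control. N = 3, SD < 10%.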
On the technique in general: LDH leaks from cells whose membrane has failed.

Data set [3] has as its system HaCaT. The experiment in a line: Antiproliferative activity against human HaCaT cells after 48 hrs by phase contrast microscopy. Format: functional, cell-based. The procedure, abridged:
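HaCaT human keratinocytes were grown in DMEM with 10% fetal calf serum, penicillin and streptomycin at 37 °C under 8% CO2. After 48 h of exposure, dispersed cells were counted by phase-contrast microscopy. Inhibition = (1 − test/control) × 100, with test N = 3 and control N = 6–8. Significance was tested by Student's t-test. IC50 was obtained by nonlinear regression.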

Regarding `O=C1c2cccc(Cl)c2Cc2c(Cl)cccc21`, the EC50 in data set [1] amounted to 29.5 µM. The Activity in the data set with HaCaT [2] is 64.4 mU/ml.
Consider `O=C1c2cccc(Cl)c2C(Cc2ccccc2Cl)c2c(Cl)cccc21`, for which, in data set [1], the EC50 was over 50 µM. In addition, half-maximal inhibition in the data set on HaCaT [3] (IC50) required 30 µM.
On to `O=C1c2cccc(Cl)c2C(Cc2ccc(Cl)cc2)c2c(Cl)cccc21`, for which the EC50 in data set [1] is over 50 µM. In the data set on HaCaT [3], this molecule gave an IC50 of 36 µM.
`COc1ccccc1CC1c2c(Cl)cccc2C(=O)c2cccc(Cl)c21`: the EC50 in data set [1] was over 50 µM. Besides, the half-maximal inhibitory concentration (IC50) in the data set with HaCaT [3] is over 50 µM.
Consider `COc1cccc(CC2c3c(Cl)cccc3C(=O)c3cccc(Cl)c32)c1`, for which the EC50 in data set [1] is over 50 µM. Further, inhibition in the data set with HaCaT [3] was half-maximal at 2 µM (IC50). Also, the Activity in the data set with HaCaT [2] amounted to 65 mU/ml.
The like results for `COc1ccc(CC2c3c(Cl)cccc3C(=O)c3cccc(Cl)c32)cc1` were, in that order, over 50 µM, 5 µM and 57.6 mU/ml.
With `COc1ccc(CC2c3c(Cl)cccc3C(=O)c3cccc(Cl)c32)cc1OC`, the half-maximal effective concentration (EC50) in data set [1] is over 50 µM. Besides, in the data set with HaCaT [3], the IC50 was 5 µM. In addition, the Activity with HaCaT [2] was 68.4 mU/ml.
For `COc1cc(CC2c3c(Cl)cccc3C(=O)c3cccc(Cl)c32)cc(OC)c1`, the EC50 in data set [1] was over 50 µM. The molecule also came in with a half-maximal inhibitory concentration (IC50) in the data set with HaCaT [3] of 24 µM.
With `COc1cc(CC2c3c(Cl)cccc3C(=O)c3cccc(Cl)c32)cc(OC)c1OC`, the EC50 in data set [1] was over 50 µM. In the data set with HaCaT [3], this molecule registered an IC50 of over 50 µM.
Turning to `O=C1c2cccc(Cl)c2C(Cc2ccccc2[N+](=O)[O-])c2c(Cl)cccc21`, in data set [1], the EC50 is over 50 µM. In the data set with HaCaT [3], this molecule showed an IC50 of over 50 µM.
As to `O=C1c2cccc(Cl)c2C(Cc2cccc([N+](=O)[O-])c2)c2c(Cl)cccc21`, in data set [1], the concentration for a half-maximal effect (EC50) was over 50 µM. The molecule further registered an IC50 in the data set on HaCaT [3] of 5 µM. In addition, in the data set with HaCaT [2], the Activity stood at 69.9 mU/ml.
With `O=C1c2cccc(Cl)c2C(Cc2ccc([N+](=O)[O-])cc2)c2c(Cl)cccc21`, in data set [1], the EC50 was over 50 µM. In the data set with HaCaT [3], this molecule gave an IC50 of over 50 µM.
For the molecule `O=C1c2cccc(Cl)c2C(Cc2ccc([N+](=O)[O-])cc2[N+](=O)[O-])c2c(Cl)cccc21`, the EC50 in data set [1] was over 50 µM. Besides, the IC50 with HaCaT [3] was determined as 17 µM.
The like results for `O=C1c2cccc(Cl)c2C(Cc2cccc(OCc3ccccc3)c2)c2c(Cl)cccc21` were, in that order, over 50 µM and 22 µM.
Regarding `O=C1c2cccc(Cl)c2C(Cc2ccc(OCc3ccccc3)cc2)c2c(Cl)cccc21`, the EC50 in data set [1] is over 50 µM. The molecule further showed an IC50 with HaCaT [3] of 36 µM.
`O=C1c2cccc(Cl)c2C(Cc2ccc(OCc3ccccc3)c(OCc3ccccc3)c2)c2c(Cl)cccc21`: the EC50 in data set [1] is over 50 µM. The concentration for half-maximal inhibition (IC50) with HaCaT [3] is over 50 µM.
As for `COc1ccc(CC2c3c(Cl)cccc3C(=O)c3cccc(Cl)c32)cc1OCc1ccccc1`, the EC50 in data set [1] was over 50 µM. In the data set on HaCaT [3], this molecule had an IC50 of over 50 µM.
Regarding `O=C1c2cccc(Cl)c2C(Cc2cccc(O)c2)c2c(Cl)cccc21`, in data set [1], the EC50 is over 50 µM. Also, in the data set on HaCaT [3], the concentration for half-maximal inhibition (IC50) came to 15 µM.
For the molecule `O=C1c2cccc(Cl)c2C(Cc2ccc(O)cc2)c2c(Cl)cccc21`, the EC50 in data set [1] was over 50 µM. Besides, the IC50 in the data set with HaCaT [3] was determined as 19 µM.
In the case of `O=C1c2cccc(Cl)c2C(Cc2ccc(O)c(O)c2)c2c(Cl)cccc21`, in data set [1], the concentration giving a half-maximal response (EC50) was 6.3 µM. In the data set with HaCaT [3], this molecule had an IC50 of 18 µM. Besides, in the data set on HaCaT [2], the Activity worked out at 76.6 mU/ml.
The like results for `COc1ccc(CC2c3c(Cl)cccc3C(=O)c3cccc(Cl)c32)cc1O` were, in that order, over 50 µM, 0.7 µM and 69.5 mU/ml.
Regarding `O=C1c2cccc(Cl)c2C(c2ccccc2)c2c(Cl)cccc21`, the EC50 in data set [1] was over 50 µM. For the same molecule, the IC50 with HaCaT [3] was over 50 µM.
For `Cc1ccc(C2c3c(Cl)cccc3C(=O)c3cccc(Cl)c32)cc1`, in data set [1], the EC50 was over 50 µM. The molecule also came in with an IC50 with HaCaT [3] of over 50 µM.
As for `O=C1c2cccc(Cl)c2C(Cc2ccccc2)c2c(Cl)cccc21`, the EC50 in data set [1] was over 50 µM. For the same molecule, the concentration for half-maximal inhibition (IC50) in the data set on HaCaT [3] came to 4.3 µM. The Activity in the data set on HaCaT [2] was determined as 69.6 mU/ml.
Take `COc1ccc(OC)c(CC2c3c(Cl)cccc3C(=O)c3cccc(Cl)c32)c1`: the EC50 in data set [1] was over 50 µM. The midpoint of inhibition in the data set with HaCaT [3], the IC50, lay at 3.8 µM. For the same molecule, the Activity in the data set with HaCaT [2] was determined as 60.6 mU/ml.
In the case of `COc1ccc(C2c3c(Cl)cccc3C(=O)c3cccc(Cl)c32)cc1`, the EC50 in data set [1] is over 50 µM. Also, the 50% inhibitory concentration (IC50) in the data set on HaCaT [3] came to 20 µM.
Turning to `Cc1ccc(CC2c3c(Cl)cccc3C(=O)c3cccc(Cl)c32)cc1`, the EC50 in data set [1] was over 50 µM. Besides, in the data set on HaCaT [3], the midpoint of inhibition, the IC50, lay at 44 µM.
On the same counts, the results for `O=C1c2cccc(Cl)c2C(Cc2ccc(C(F)(F)F)cc2)c2c(Cl)cccc21` are over 50 µM and 25 µM.
Turning to `O=C1c2c(O)cccc2Cc2cccc(O)c21` [ANTHRALIN], the concentration giving a half-maximal response (EC50) in data set [1] worked out at 16.7 µM. Besides, the Activity in the data set on HaCaT [2] was determined as 122.8 mU/ml.
